Laboratory results from publication PMC10753860 (European journal of medicinal chemistry, 2023).

Key:
[1] = tested on: HBV replication in AML12HBV10 cells; experiment: Antiviral dot blot hybridization assay of HBV DNA in AML12HBV10 cells; format: cell-based, hepatitis B virus (mouse hepatocyte-derived cell line)
[2] = tested on: HBV capsid assembly and pgRNA encapsidation in AML12HBV10 cells; experiment: Mode of action study in AML12HBV10 cells; format: cell-based, hepatitis B virus (mouse hepatocyte-derived cell line); conditions: 2 days, ETV 1 μM; for amount of encapsidated pgRNA / viral DNA replication intermediates: Bay 41-4109 2 μM, DVR-23 5 μM; for amount of encapsidated pgRNA / viral DNA replication intermediates / amount of total viral RNA / amount of core protein: 17 or 18 1 or 5 μM; for amount of encapsidated pgRNA / amount of total viral RNA: Northern blot; for viral DNA replication intermediates: Southern blot; for amount of core protein: Western blot
How it was run: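 Mouse hepatocyte-derived AML12HBV10 cells carry a tetracycline-inducible, envelope-deficient HBV genome. They were seeded in 24-well plates, kept with tet (negative control) or without it for 24 h, then DMSO- or compound-treated for 48 h. Read-outs: total RNA and encapsidated pgRNA by Northern blot (rRNA loading); Cp by Western blot with antibody to its C-terminal 14 residues (β-actin loading); capsids and core DNA by native agarose particle gel.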

[3] = tested on: HBV replication in AML12HBV10 cells; conditions: HBV AML12HBV10 cell line; cited from earlier work

## O=C(Nc1ccc(F)c(Cl)c1)N1CCCc2ccccc21 [Compound 27, N-(3-chloro-4-fluorophenyl)-3,4-dihydroquinoline-1(2H)-carboxamide]
[1]; AML12HBV10 cells, replacement of 4-N with CH2
  reduction of activity relative to 17: 3 fold

## NC1CCN(C(=O)Nc2ccc(F)c(Cl)c2)c2ccccc21 (stereo not drawn) [Compound 28, 4-Amino-N-(3-chloro-4-fluorophenyl)-3,4-dihydroquinoline-1(2H)-carboxamide]
[1]; AML12HBV10 cells
  anti-HBV activity (in words): no activity was observed

## O=C(Nc1cc(F)c(F)c(F)c1)N1CCN(C(=O)Nc2ccc(F)c(Cl)c2)c2ccccc21 [Compound 95, N^1-(3-chloro-4-fluorophenyl)-N^4-(3,4,5-trifluorophenyl)-2,3-dihydroquinoxaline-1,4-dicarboxamide]
[1]; AML12HBV10 cells
  anti-HBV activity (in words): sub-micromolar activities

## O=C(Nc1cccc(Cl)c1)N1c2ccccc2NCC1CN1CCC(F)(F)CC1 (stereo not drawn) [Compound 89, N-(3-chlorophenyl)-2-((4,4-difluoropiperidin-1-yl)methyl)-3,4-dihydroquinoxaline-1(2H)-carboxamide]
[1]; AML12HBV10 cells
  anti-HBV activity (in words): moderate sub-micromolar

## O=C(Nc1ccc(F)c(C(F)F)c1)N1CCNc2ccccc21 [Compound 35, N-(3-(difluoromethyl)-4-fluorophenyl)-3,4-dihydroquinoxaline-1(2H)-carboxamide]
[1]; AML12HBV10 cells
  anti-HBV activity (in words): improved the potencies

## O=C(Nc1ccc(F)c(Cl)c1)N1CCc2ccccc21 [Compound 30, N-(3-chloro-4-fluorophenyl)indoline-1-carboxamide]
[1]; AML12HBV10 cells
  anti-HBV activity (in words): maintained activity

## O=C(Nc1ccc(F)c(Cl)c1)N1CCCCc2ccccc21 [Compound 32, N-(3-chloro-4-fluorophenyl)-2,3,4,5-tetrahydro-1H-benzo[b]azepine-1-carboxamide]
[1]; AML12HBV10 cells
  anti-HBV activity (in words): diminished the activity

## COC(=O)C1=C(C)NC(c2ncc(F)cc2F)=N[C@H]1c1ccc(F)cc1Cl [Bay 41-4109]
[2]
  amount of encapsidated pgRNA: significantly reduced
  viral DNA replication intermediates: viral DNA replication was inhibited

## O=C(Nc1ccc(F)c(Cl)c1)N1c2ccccc2NCC1CN1CCOCC1 (stereo not drawn) [Compound 71, N-(3-chloro-4-fluorophenyl)-2-(morpholinomethyl)-3,4-dihydroquinoxaline-1(2H)-carboxamide]
[1]; AML12HBV10 cells
  anti-HBV activity (in words): reduced the activity significantly

## O=C(Nc1ccc(F)c(Cl)c1)N1CC(CN2CCC(F)(F)CC2)N(C(=O)Nc2ccc(F)c(Cl)c2)c2ccccc21 (stereo not drawn) [Compound 98, N^1,N^4-bis(3-chloro-4-fluorophenyl)-2-((4,4-difluoropiperidin-1-yl)methyl)-2,3-dihydroquinoxaline-1,4-dicarboxamide]
[1]; AML12HBV10 cells
  anti-HBV activity (in words): did not help to improve the activity significantly

## C=C1[C@H](CO)[C@@H](O)C[C@@H]1n1cnc2c(=O)[nH]c(N)nc21 [ETV, Entecavir]
[2]
  amount of total viral RNA: did not alter
  amount of core protein: did not alter
  amount of encapsidated pgRNA: did not alter
  viral DNA replication intermediates: drastically reduced
[2]; particle gel assay
  amount of capsid-associated viral DNA: drastically reduced

## O=C(Nc1ccc(F)c(Cl)c1)N1CCN(C(=O)Nc2ccc(F)c(Cl)c2)c2ccccc21 [Compound 18, N^1,N^4-bis(3-chloro-4-fluorophenyl)-2,3-dihydroquinoxaline-1,4-dicarboxamide]
[2]
  amount of total viral RNA: did not alter
  amount of core protein: did not alter
  amount of encapsidated pgRNA: drastically reduced
  viral DNA replication intermediates: drastically reduced

## O=C(NCc1cccc(Cl)c1)N1CCNc2ccccc21 [Compound 44, N-(3-chlorobenzyl)-3,4-dihydroquinoxaline-1(2H)-carboxamide]
[1]; AML12HBV10 cells
  anti-HBV activity (in words): reduced the activity

## O=C(Nc1ccc(F)c(Cl)c1)C1CCNc2ccccc21 (stereo not drawn) [Compound 23, N-(3-chloro-4-fluorophenyl)-1,2,3,4-tetrahydroquinoline-4-carboxamide]
[1]; AML12HBV10 cells
  anti-HBV activity (in words): loss of activity

## O=C(Nc1ccc(F)c(Cl)c1)c1cccc2c1OCCO2 [38017 (8)]
[3]
  EC50 (in words): sub-micromolar

## O=C(Nc1ccc(F)c(Cl)c1)N1CC(CN2CCC(F)(F)C2)N(C(=O)Nc2ccc(F)c(Cl)c2)c2ccccc21 (stereo not drawn) [Compound 97, N^1,N4-bis(3-chloro-4-fluorophenyl)-2-((3,3-difluoropyrrolidin-1-yl)methyl)-2,3-dihydroquinoxaline-1,4-dicarboxamide]
[1]; AML12HBV10 cells
  anti-HBV activity (in words): did not help to improve the activity significantly

## N#Cc1cc(NC(=O)N2c3ccccc3NCC2CN2CCC(F)(F)CC2)ccc1F (stereo not drawn) [Compound 86, N-(3-cyano-4-fluorophenyl)-2-((4,4-difluoropiperidin-1-yl)methyl)-3,4-dihydroquinoxaline-1(2H)-carboxamide]
[1]; Hepatitis B virus, AML12HBV10, in Mus musculus
  EC50: ~100 nM

## O=C(Nc1ccc(F)c(Cl)c1)N1CCNc2ccccc21 [Compound 17, N-(3-chloro-4-fluorophenyl)-3,4-dihydroquinoxaline-1(2H)-carboxamide]
[2]
  amount of total viral RNA: did not alter
  amount of core protein: did not alter
  amount of encapsidated pgRNA: drastically reduced
  viral DNA replication intermediates: drastically reduced

## CC1(C)CCN(CC2CNc3ccccc3N2C(=O)Nc2ccc(F)c(Cl)c2)CC1 (stereo not drawn) [Compound 76, N-(3-chloro-4-fluorophenyl)-2-((4,4-dimethylpiperidin-1-yl)methyl)-3,4-dihydroquinoxaline-1(2H)-carboxamide]
[1]; AML12HBV10 cells
  anti-HBV activity (in words): loss of activity

## O=C(Nc1ccc(F)c(C(F)(F)F)c1)N1c2ccccc2NCC1CN1CCC(F)(F)CC1 (stereo not drawn) [Compound 87, 2-((4,4-difluoropiperidin-1-yl)methyl)-N-(4-fluoro-3-(trifluoromethyl)phenyl)-3,4-dihydroquinoxaline-1(2H)-carboxamide]
[1]; AML12HBV10 cells
  anti-HBV activity (in words): moderate sub-micromolar

## O=C(Cc1ccc(F)c(Cl)c1)N1CCNc2ccccc21 [Compound 45, 2-(3-chloro-4-fluorophenyl)-1-(3,4-dihydroquinoxalin-1(2H)-yl)ethanone]
[1]; AML12HBV10 cells
  anti-HBV activity (in words): loss of activity

## O=C1CN(C(=O)Nc2ccc(F)c(Cl)c2)c2ccccc2N1 [Compound 29, N-(3-chloro-4-fluorophenyl)-3-oxo-3,4-dihydroquinoxaline-1(2H)-carboxamide]
[1]; AML12HBV10 cells
  anti-HBV activity (in words): inactive

## CCC(C)NS(=O)(=O)c1ccc(F)c(C(=O)Nc2ccc(F)c(F)c2)c1 (stereo not drawn) [DVR-23]
[2]
  amount of encapsidated pgRNA: significantly reduced
  viral DNA replication intermediates: viral DNA replication was inhibited

## O=C(Nc1ccc(F)c(Cl)c1)N1CCN[C@H]2CCCC[C@H]21 (relative stereo) [Compound 34, Cis-N-(3-chloro-4-fluorophenyl)octahydroquinoxaline-1(2H)-carboxamide]
[1]; AML12HBV10 cells
  anti-HBV activity (in words): loss of activity

## O=S(=O)(Nc1ccc(F)c(Cl)c1)N1CCNc2ccccc21 [Compound 26, N-(3-chloro-4-fluorophenyl)-3,4-dihydroquinoxaline-1(2H)-sulfonamide]
[1]; AML12HBV10 cells
  anti-HBV activity (in words): loss of activity

## O=C(Nc1ccc(F)c(Cl)c1)N1CCN(C(=O)Nc2cc(Cl)c(F)cc2F)c2ccccc21 [Compound 96, N^1-(5-chloro-2,4-difluorophenyl)-N^4-(3-chloro-4-fluorophenyl)-2,3-dihydroquinoxaline-1,4-dicarboxamide]
[1]; AML12HBV10 cells
  anti-HBV activity (in words): sub-micromolar activities

## O=C(Nc1ccc(F)c(Cl)c1)N1c2ccccc2NCC1c1ccccc1 (stereo not drawn) [Compound 74, N-(3-chloro-4-fluorophenyl)-2-phenyl-3,4-dihydroquinoxaline-1(2H)-carboxamide]
[1]; AML12HBV10 cells
  anti-HBV activity (in words): sub-micromolar activity
